A short description of data set [1]: Lipophilicity log P of the compound. The format is physicochemical. The note with it: octanol/water. The method, boiled down: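 Calculated rather than measured, alongside the B3LYP/6-311++G(d,p) dipole moment.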
For data set [2], the system named is Aedes aegypti. The experiment in a line: Larvicidal activity against Aedes aegypti L4 stage larvae assessed as induction of larval mortality incubated for 48 hrs. Format: functional. Conditions: for LC50: Aedes aegypti, 48 h. The essentials:
(§1)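 Adapted WHO larval test. Compound solubilized with Tween 80 co-solvent in distilled water as stock, then diluted. Fourth-instar A. aegypti larvae, 20 per beaker, in 20 mL test solution; four replicates per concentration, plus a compound-free negative control. Mortality scored after 48 h at 28 ± 2 °C, 70 ± 10 relative humidity (dead = no response to stimulus or failure to surface). LC50 from probit analysis.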

Data set [3] in a line: Cytotoxicity against BALB/c mouse splenocytes assessed as reduction in cell viability incubated for 24 hrs by beta-radiation counting based [3H]-thymidine incorporation assay. The arrangement: species or system Splenocyte. The method, boiled down:
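BALB/c mouse splenocytes seeded at 6 × 10^5 cells/well in RPMI-1640 with 10% FBS and gentamycin; compound added in DMSO at six concentrations (1, 5, 10, 25, 50, 100) in triplicate; 24 h at 37 °C, 5% CO2; then 3H-thymidine pulse and beta counting. Viability as % incorporation versus solvent-only cells; saponin positive control; highest non-toxic concentration estimated.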
(Uptake of a labelled nucleoside into DNA is a usual measure of proliferation.)

The test system of data set [4] is Aedes aegypti. The experiment in a line: Larvicidal activity against Aedes aegypti. The format is functional. The method, boiled down: as §1
Data set [5] addresses T1, Sterol carrier protein 2 (Aedes aegypti) (UniProt Q86PR3).
T1 sequence (whole entry): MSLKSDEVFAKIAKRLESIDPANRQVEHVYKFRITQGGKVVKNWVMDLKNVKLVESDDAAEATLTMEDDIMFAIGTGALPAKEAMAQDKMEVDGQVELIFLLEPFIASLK
Nature of the data set: (§2) Inhibition of NBD-cholesterol binding to recombinant Aedes aegypti SCP-2 protein by fluorescence based assay. The method, boiled down: (§3)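 Competition assay with purified recombinant AeSCP-2, NBD-cholesterol and compound at increasing concentrations, read as fluorescence intensity. Separate NBD-cholesterol plus compound wells served as background where the compound interfered with fluorescence. Net signal is NBD-cholesterol/SCP-2/compound fluorescence minus that background, plotted as dose-response.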

The target of the next data set is T2, Sterol carrier protein 2 (Aedes aegypti, UniProt Q86PR3).
T2 sequence (Q86PR3 whole entry): T1 sequence (whole entry)
The description is as §2. The method, boiled down:
as §3

Values after ≈ are worked out from the molar mass of the structure shown. Values joined by “and” are separate entries in the source; they are usually repeats but may differ in a detail not shown here. Equal values may be shown once.

A word on the logP: it is the decadic logarithm of the partition coefficient of the neutral form, usually between octanol and water. As a reminder, the LC50 is the concentration that kills 50% of the test population. For orientation: EC50 means the concentration that produces a half-maximal response.

Regarding `NC(=S)N/N=C/c1ccc(F)cc1`, the logP in data set [1] amounted to 2.18. Moreover, in the data set with Aedes aegypti [2], the “log(1/LC50)” value came out at 3.507; the LC50 is 61.3 µg/mL and 311 µM. Moreover, the MNTC at 24 h in data set [3] came to 25.4 µM.

As to `NC(=S)N/N=C/COc1cccc(Cl)c1`, the logP in data set [1] is 2.65. Moreover, in the data set on Aedes aegypti [2], the “log(1/LC50)” value is given as 3.542; the LC50 was 70 µg/mL and 287 µM. In data set [3], the MNTC at 24 h came out at 103 µM.

Take `CC(C)CNC(=O)/C=C/C=C/CCCCCC/C=C/c1ccc2c(c1)OCO2` [GUINEENSINE]: in the data set on Aedes aegypti [4], the LC50 was found to be 0.89 µg/mL (≈ 2.32 µM).

`NC(=S)N/N=C/COc1ccc(Br)cc1` showed a logP in data set [1] of 2.9. Moreover, in the data set on Aedes aegypti [2], the “log(1/LC50)” value is on record as 4.036; the LC50 is 26.5 µg/mL and 92 µM. Moreover, the MNTC at 24 h in data set [3] was > 347 µM.

In turn, `CC(C)CNC(=O)/C=C/C=C/CCCC/C=C/c1ccc2c(c1)OCO2` [RETROFRACTAMIDE B] had an LC50 with Aedes aegypti [4] of 0.1 µg/mL (≈ 0.281 µM).

Consider `NC(=O)N/N=C/c1ccc(Cl)c(Cl)c1`, for which, in the data set on Aedes aegypti [2], the LC50 was > 200 µg/mL and > 862 µM. Moreover, in data set [3], the MNTC at 24 h is > 431 µM.

With `COc1ccc(OC/C=N/NC(N)=S)cc1`, in data set [1], the logP worked out at 2.09. Also, in the data set with Aedes aegypti [2], the “log(1/LC50)” value was found to be 3.298; the LC50 was 120 µg/mL and 503 µM. Besides, in data set [3], the MNTC at 24 h was 20.9 µM. Further, the inhibition entry in data set [5] was “Dose-dependent effect”. At Sterol carrier protein 2, the EC50 is 0.6 µM.

Consider `NC(=S)N/N=C/c1ccc(O)cc1`, for which the MNTC at 24 h in data set [3] was found to be 5.12 µM. Besides, in data set [5], the inhibition entry is “Dose-dependent effect”. The EC50 at Sterol carrier protein 2 was 5 µM.

As to `NC(=S)N/N=C/COc1ccc(Cl)cc1`, the logP in data set [1] was determined as 2.65. In addition, in the data set with Aedes aegypti [2], the “log(1/LC50)” value came to 4.046; the LC50 was 21.9 µg/mL and 89.9 µM. The MNTC at 24 h in data set [3] is 103 µM.

Compound `NC(=S)N/N=C/c1ccc(Br)cc1` showed a logP in data set [1] of 2.87. In addition, in the data set with Aedes aegypti [2], the “log(1/LC50)” value was found to be 3.91; the LC50 was 31.7 µg/mL and 123 µM. Further, the MNTC at 24 h in data set [3] was < 3.87 µM.

On to `C/C(=N\NC(N)=S)C(C)Oc1ccc(Cl)c(Cl)c1` (stereo not drawn), for which the log partition coefficient (logP) in data set [1] amounted to 4.87. In addition, in the data set with Aedes aegypti [2], the LC50 worked out at 3.95 µM.

With `NC(=S)N/N=C/COc1ccc(Cl)c(Cl)c1`, the logP in data set [1] was 3.3. Also, in the data set with Aedes aegypti [2], the “log(1/LC50)” value was found to be 4.68; the LC50 was 5.8 µg/mL and 20.9 µM. Besides, the MNTC at 24 h in data set [3] worked out at 89.8 µM.

In turn, `NC(=S)N/N=C/COc1cccc(Cl)c1Cl` registered a logP in data set [1] of 3.3. Further, in the data set with Aedes aegypti [2], the “log(1/LC50)” value is recorded as 4.154; the LC50 is 19.5 µg/mL and 70.1 µM. The MNTC at 24 h in data set [3] was 17.9 µM.

As for `NC(=S)N/N=C/C=C/c1ccccc1`, in the data set on Aedes aegypti [2], the “log(1/LC50)” value was determined as 3.86; the LC50 is 28.4 µg/mL and 138 µM. For the same compound, the MNTC at 24 h in data set [3] was < 4.87 µM.

For the compound `NC(=O)N/N=C/c1ccc(F)cc1`, the median lethal concentration (LC50) in the data set on Aedes aegypti [2] was > 200 µg/mL and > 1.1 mM. Moreover, the MNTC at 24 h in data set [3] was > 55.1 µM.

In turn, `CCCCC/C=C/C=C/C(=O)NCC(C)C` [PELLITORIN] returned an LC50 in the data set on Aedes aegypti [4] of 0.92 µg/mL (≈ 4.12 µM).

Consider `NC(=S)N/N=C/COc1ccccc1`, for which the logP in data set [1] was 2.01. For the same compound, in the data set on Aedes aegypti [2], the “log(1/LC50)” value is listed as 3.268; the LC50 was 113 µg/mL and 538 µM. The MNTC at 24 h in data set [3] is 119 µM.

For `N/C(S)=N/N=C/c1ccc(Cl)c(Cl)c1`, in data set [1], the logP worked out at 3.27. For the same compound, in the data set on Aedes aegypti [2], the “log(1/LC50)” value stood at 4.157; the LC50 is 17.3 µg/mL and 69.7 µM. The MNTC at 24 h in data set [3] was 20.2 µM.

As to `CC(C)CNC(=O)/C=C/C=C/CC/C=C/c1ccc2c(c1)OCO2` [RETROFRACTAMIDE A], the LC50 with Aedes aegypti [4] is 0.04 µg/mL (≈ 0.122 µM).

Regarding `NC(=S)N/N=C/c1cccc(/C=N/NC(N)=S)c1`, the LC50 in the data set with Aedes aegypti [2] is > 200 µg/mL.

For the compound `NC(=S)N/N=C/c1ccc(Cl)cc1`, the logP in data set [1] came out at 2.63. Further, in the data set on Aedes aegypti [2], the “log(1/LC50)” value came out at 3.873; the LC50 was 28.8 µg/mL and 135 µM. Also, in data set [3], the MNTC at 24 h was 23.3 µM.

The record behind these values is ChEMBL document CHEMBL3588801, “Thiosemicarbazones as Aedes aegypti larvicidal” (Eur J Med Chem, 2015).
